Structures are written as SMILES. Values after ≈ are worked out from the molar mass of the structure shown.

Type in all cases: functional
Test [1] is described as follows: Minimum inhibitory activity towards Bacillus subtilis ATCC 33608. The gist of the method:
(§1)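 Broth microdilution in Mueller-Hinton broth, inoculum 5 × 10^5 CFU/mL. MIC taken as the lowest antibiotic concentration preventing growth, judged by absence of turbidity after 24 h at 37 °C.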

The test system of a further test is Enterococcus faecalis. The test can be described thus: Minimum inhibitory activity towards Enterococcus faecalis ATCC 29212. The gist of the method: as §1
A further test has as its system Klebsiella pneumoniae. As to the kind of experiment: Minimum inhibitory activity towards Klebsiella pneumoniae ATCC 10031. The method in brief: as §1
The subject of the next test is Staphylococcus aureus. The test can be described thus: Minimum inhibitory activity towards Staphylococcus aureus ATCC 25923. The method in brief: as §1

As usually defined, the MIC is the least concentration at which growth counts as inhibited. A low value points to greater potency. Consider `CC(=O)OCC1=C(C(=O)O)N2C(=O)[C@@H](NC(=O)[C@@H](Cc3ccccc3)NNC(=O)OCc3ccccc3[N+](=O)[O-])C2SC1` (some centres undefined), for which the MIC was 2 µg/mL (≈ 3.26 µM) in test [1], more than 32 µg/mL against Enterococcus faecalis, 32 µg/mL (≈ 52.2 µM) with Klebsiella pneumoniae and 1 µg/mL (≈ 1.63 µM) with Staphylococcus aureus.
